# Assay outcomes deposited in PubChem by several laboratories.
# SENP8 block-1 = blocks the human protease SENP8 | 1.2% of 330,000 active | AID 2540 | purified SENP8, Z-RLRGG-aminoluciferin cleavage, luminescence | Q96LD8 | inhibition, % at 10 µM; in the data active means inhibition above about 50%
# Target sequence (Q96LD8 whole entry, looked up): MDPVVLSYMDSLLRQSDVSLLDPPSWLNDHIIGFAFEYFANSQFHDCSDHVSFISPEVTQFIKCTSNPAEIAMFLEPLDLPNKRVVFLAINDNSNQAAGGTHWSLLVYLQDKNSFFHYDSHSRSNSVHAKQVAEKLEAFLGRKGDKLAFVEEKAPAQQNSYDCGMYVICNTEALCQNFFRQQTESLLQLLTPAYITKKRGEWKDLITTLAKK
# SENP8 block-2 = blocks human SENP8 cleavage of Nedd8 substrate; recombinant SENP8, Nedd8 substrate fluorescence; inhibition, % at 20 µM; 0.64% of 360,000 active; in the data active means inhibition mostly above about 40%, no sharp cut-off; inactive means mostly below about 27%
# SENP1 inh = inhibitors of human SENP1 SUMO protease catalytic domain. recombinant SENP1 catalytic domain, CyPet-SUMO1-YPet FRET cleavage. inhibition, % at 10 µM. 0.21% of 360,000 active. AID 624204;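 active means inhibition at least 30% at 10 µM, raw YFP signal under a set limit, fluorescence ratio 0.5 to 1.5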;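 further: 0% = enzyme with DMSO and 100% = no enzyme wells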
#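 Test system: hSENP1 catalytic domain, recombinant; Amount: 20 pM final SENP1 enzyme; Medium: Tris pH 8 buffer plus EDTA, NaCl, BME, BSA, NP40, catalase; Schedule: 50 min enzyme reaction, room temperature, light-protected; Technique: FRET fluorescence in CFP and YFP emission channels; Controls: no-enzyme wells low, DMSO-plus-enzyme wells high control.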
# Platelet DG rel = modulates dense granule release in human platelets | AID 1663 | inhibition, %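 (compounds screened at 7.5 µM in platelet-rich plasma)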 | 0.22% of 300,000 active | human platelet-rich plasma, SFLLRN dense granule ATP release, luminescence;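 active means mean replicate score, as percent of positive control, at or above 50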
# SENP6 inh = blocks the human protease SENP6. Q9GZR1. Recombinant SENP6 catalytic domain, aminoluciferin luminescence. inhibition, % at 10 µM. 1.8% of 330,000 active;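 active means inhibition above about 50% at the single tested dose, limit read from the data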;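 further: plate controls were DMSO wells with enzyme for no effect and DMSO wells lacking enzyme for full effect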
# Target sequence (Q9GZR1 628-1112 limits assumed): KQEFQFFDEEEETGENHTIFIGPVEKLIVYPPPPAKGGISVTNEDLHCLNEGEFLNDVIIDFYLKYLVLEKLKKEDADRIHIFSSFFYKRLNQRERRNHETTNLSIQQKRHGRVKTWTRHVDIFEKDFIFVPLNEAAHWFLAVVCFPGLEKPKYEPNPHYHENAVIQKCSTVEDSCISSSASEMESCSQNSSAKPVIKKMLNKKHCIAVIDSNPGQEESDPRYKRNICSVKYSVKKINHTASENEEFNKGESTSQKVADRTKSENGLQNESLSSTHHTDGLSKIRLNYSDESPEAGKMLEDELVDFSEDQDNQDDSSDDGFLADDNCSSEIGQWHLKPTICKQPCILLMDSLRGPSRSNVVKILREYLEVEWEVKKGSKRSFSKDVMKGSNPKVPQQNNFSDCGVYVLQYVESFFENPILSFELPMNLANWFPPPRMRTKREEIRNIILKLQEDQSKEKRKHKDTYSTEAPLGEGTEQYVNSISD
# SENP7 inh = inhibitors of human SENP7 protease; Q9BQF6; recombinant SENP7, Z-RLRGG-aminoluciferin luminescence, 40 min; inhibition, % at 5 µM; 1.5% of 330,000 active; AID 434973;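 active means inhibition above about 50% at the single test dose, limit read from the data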;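 further: plate controls were DMSO with enzyme for no effect and no enzyme buffer wells for full effect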
# * marks the source's active call; other numbers are inactive results; . = no result given. This is a sample that favours compounds with a hit; in the whole collection about 2.6% have one here.
SMILES,SENP8 block-1,SENP8 block-2,SENP1 inh,Platelet DG rel,SENP6 inh,SENP7 inh
Cc1cc(C)n2[nH]c(=O)c(N=Nc3cccc(C(F)(F)F)c3)c2n1,-9.3,52.7*,2.1,0.4,-14.2,-4.9
O=C(/C=C/c1cccc(F)c1)OCC(=O)N1CCCc2ccccc21,-9.0,6.5,-1.8,1.0,7.6,-6.0
O=C(CCc1ccccc1)Nc1nncs1,-5.6,6.3,-0.9,58.9*,3.0,5.7
Cc1ccc(C)c(-n2sc3ccc(F)cc3c2=O)c1,-1.5,17.3,1.1,.,-11.6,6.4
COc1ccc(C=C2c3ccccc3C(=O)c3ccccc32)c(OC)c1,-9.0,25.5,2.1,4.7,-26.5,-1.1
O=S(=O)(CCc1nc2ccccc2[nH]1)c1ccc(Cl)cc1,-12.5,29.5,0.4,-16.3,-3.5,-0.5
COc1ccc2nc(NC(C)=O)sc2c1,5.1,27.6,1.9,-2.4,-4.8,30.9
Cc1noc(C)c1NC(=O)N(C)C[C@H]1OCCCC[C@@H](C)Oc2ccc(NS(=O)(=O)c3ccccc3)cc2C(=O)N([C@H](C)CO)C[C@@H]1C,.,13.3,0.3,.,.,.
Nc1c(S(=O)(=O)c2cccs2)c2nc3ccccc3nc2n1CCc1ccccc1,30.6,.,.,-1.4,53.3*,27.4
CCOC(=O)N1CCN(CC(=O)N2CCC(C(N)=O)CC2)CC1,-2.3,11.6,0.7,58.8*,12.1,-3.9
O=C(Nc1ccc2nc(-c3ccccc3)[nH]c2c1)c1ccco1,-4.7,-237.1,-1.4,-2.2,19.7,9.5
Cn1c(=O)oc2cc(S(=O)(=O)NC3CCN(Cc4ccccc4)CC3)ccc21,7.9,7.7,-1.1,52.1*,-4.4,-3.8
O=C(O)c1ccc(N=Nc2c(O)[nH]c3ccccc23)cc1,97.3*,16.5,-25.3,133.0*,99.3*,99.6*
CCc1nc2ccc(C(=O)N3CCN(c4ccccc4)CC3)cn2c1N(C)CCCc1ccccc1,.,1.9,-17.4,.,.,.
O=C1C=C(O)c2cccc(O)c2C1=O,30.9,45.1*,3.7,.,66.5*,13.9
O=C(COc1ccccc1Cl)NCCCNC(=O)c1cnccn1,-8.5,1.1,2.7,-15.7,-11.6,-11.5
COc1cc(/C=C2/C(=O)N(c3ccc([N+](=O)[O-])cc3)N=C2N2CCOCC2)ccc1O,-1.0,63.9*,4.5,6.8,42.3,21.2
COc1ccc(C(=O)Cc2cc3ccccc3oc2=O)cc1,-13.3,10.3,-6.1,1.8,-12.2,-0.9
COc1cc(N=Nc2ccc(Br)cc2)cc(C=O)c1O,.,44.0*,9.5,.,.,.
Cc1ccc(NC(=O)C2CCCN(C(=O)Nc3ccc(F)cc3)C2)cc1 (stereo not drawn),0.0,11.7,0.9,-1.7,-8.2,-5.8
CCN(CC)CCNc1ncnc2c1[nH]c1ccc(OC)cc12,3.8,.,.,3.1,-16.2,5.5
COc1ccc(-[n+]2c(C)cc(/C=C3\Sc4ccccc4N3C)cc2C)cc1,4.0,43.4*,-25.3,-3.5,0.0,8.1
Cc1ccccc1NC(=O)c1ccc(Cn2cc([N+](=O)[O-])cn2)o1,0.2,1.1,-2.3,1.5,1.4,2.8
O=C(Nc1ccc(NC(=O)C2CC2)cn1)c1ccccc1Cl,-14.0,10.3,0.7,.,-16.5,-12.8
Cc1sc(NC(=O)C2C3CCC(O3)C2C(=O)O)nc1-c1ccc(CC(C)C)cc1 (stereo not drawn),4.3,12.4,0.7,3.2,55.8*,14.1
SMILES,SENP8 block-1,SENP8 block-2,SENP1 inh,Platelet DG rel,SENP6 inh,SENP7 inh
CCCCC[n+]1ccn(C2=C([O-])c3ccccc3C(=O)/C2=N\S(=O)(=O)c2ccccc2)c1,22.4,67.4*,-1.1,-2.5,25.3,18.4
O=C(N/N=C/c1ccccc1[N+](=O)[O-])c1ccc2c(c1)OCCO2,43.1,-41.8,-1.5,40.7,71.5*,45.9
COc1cc(/C=C2/C(=O)NN(c3ccc(C)c(Cl)c3)C2=O)cc([N+](=O)[O-])c1O,3.3,49.5*,2.3,3.5,0.8,3.5
COc1ccc(N2CCN(C(=O)[C@@H]3CCCN3C3=NS(=O)(=O)c4ccccc43)CC2)cc1,-8.7,17.0,1.8,.,-25.2,-6.2
CN(C)c1ccc(/C=N/NC(=O)c2ccc3c(c2)OCO3)cc1,31.5,-294.3,-19.4,12.2,41.0,47.7
Cn1nccc1C(=O)N/N=C/c1cccnc1,60.9*,14.9,-0.1,6.3,-13.4,9.1
O=C1C(=O)c2c(C(=O)c3ccccc3)coc2-c2ccccc21,4.7,60.6*,4.3,-0.8,37.5,8.1
Cc1nonc1C(=O)N/N=C/c1cccc(O)c1,86.5*,13.8,0.9,57.4*,83.6*,92.2*
CCOC(=O)C1(C)/C(=N/Nc2cccc(Cl)c2)C(=O)C(=O)N1c1ccccc1 (stereo not drawn),8.8,43.1*,4.3,2.4,-1.5,3.5
CN1/C(=C/C(=O)c2nc(S(C)(=O)=O)ncc2Cl)C(C)(C)c2ccccc21,5.0,24.7,41.9*,-11.7,-10.5,7.2
CCOC(=O)CN1N=C(/C=C/c2ccc(C)cc2)CCC1=O,-4.8,16.1,2.8,-44.8,0.1,-1.3
Cc1ccc(C(=O)Nc2ccc(O)cc2C(=O)O)cc1C,24.5,17.9,1.5,16.3,46.1,24.2
CC1CCN(C(=O)CN2C(=O)NC(c3ccccc3)(c3ccccc3)C2=O)CC1,-11.9,7.3,0.4,.,-13.6,-15.9
COC(=O)C[C@@H]1C=C[C@H](NC(=O)Nc2ccc(OC)cc2)[C@@H](CO)O1,.,16.0,-0.5,.,.,.
COc1ccccc1Nc1nnc(C)c(=O)[nH]1,-11.0,8.7,1.4,-0.4,-17.1,2.2
CC1=Nc2cccc3cccc(c23)N1,3.7,47.3*,-10.0,1.9,14.4,12.9
CN(C)c1ccc(CC(=O)N2CCCC(c3cc(C(=O)Nc4ccc(C(C)(C)C)cc4)no3)C2)cc1 (stereo not drawn),.,9.3,-1.1,.,.,.
Cn1cc(Cl)c(C(=O)Nc2nc3ccc([N+](=O)[O-])cc3s2)n1,58.0*,6.9,-74.9,-0.5,65.4*,89.6*
CCC(=O)NC(c1ccc(C)cc1)c1cc([N+](=O)[O-])c2cccnc2c1O (stereo not drawn),.,57.6*,-2.0,-2.3,.,.
CCCOc1cccc(-c2cc(C(=O)NNC(=S)NCC)c3ccccc3n2)c1,-1.8,-231.1,4.8,10.3,-23.6,-18.2
COc1cc(SC)ccc1C(=O)Nc1nc2ccccc2[nH]1,96.0*,-277.7,2.6,96.2*,96.7*,101.3*
O=C(/C=C/c1ccc(F)cc1)c1ccc(N2CCOCC2)cc1,41.1,-9.5,3.3,1.3,79.8*,78.4*
O=C(CSCc1c(Cl)cccc1Cl)NCc1ccco1,1.7,21.9,-2.1,83.5*,-10.2,1.7
O=C(Oc1ccc(C(=S)N2CCOCC2)cc1)c1cccc(Cl)c1,-31.7,10.9,1.2,13.6,-14.6,-5.9
O=C(CCc1nnc2ccc(NCc3ccco3)nn12)N1CCN(c2ccc(F)cc2)CC1,-4.6,0.0,-10.4,-4.5,3.6,22.7
Cc1c(C(=O)N2CCCC2)sc(NC(=O)c2ccc(Cl)cc2)c1C#N,0.9,-34.2,-48.5,58.2*,10.6,5.1
